These results are taken from publication PMC2949545 (Environment international, 2010).

“And” between values parts separate entries of the source, which are not always exact repeats. Identical values can stand only once. Like-named read-outs stand apart in the source and are kept apart here.

Data set [1] concerns LacI gene. Put plainly: LacI gene sequencing, type of mutations. To be noted: female liver; for Deletions, distinct mutations / Insertions, distinct mutations / Transitions, distinct mutations / Transversions, distinct mutations: number. It is filed as in vivo, F344 BigBlue rats.
Data set [2] in a line: Body weight gain during the study period. It is filed as in vivo, F344 BigBlue rats. To be noted: for effect on weight gain compared to control: either gender.
The test system of data set [3] is F344 BigBlue rats. The data set is described as follows: Organ weights normalized to body weight. It is filed as in vivo. To be noted: versus corn oil controls. The gist of the method:
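Rats of both genders, 4/group, were given 4 weekly i.p. doses in corn oil and killed on PND75 by CO2 then cervical dislocation. Liver and other organs were excised and weighed, and weights were expressed as g per 100 g body weight. ANOVA used treatment, gender and their interaction.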

Data set [4] concerns F344 BigBlue rats. Put plainly: Histological analysis of spleen, lung and liver. It is filed as in vivo. The following applies: animal 1 – 4. The gist of the method:
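In both genders, frozen tissue sampled at PND75 sacrifice (4 weekly i.p. doses, 4 rats/group) was cut into four-micron sections. Sections were stained with hematoxylin/eosin and examined by light microscopy for histological anomalies in each animal.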

The test system of data set [5] is LacI gene. Put plainly: BigBlue lacI mutant and mutation frequency analysis, female liver. It is filed as in vivo, F344 BigBlue rats. The following applies: for Mutants per 10^6 plaques (mutant frequency): 4 weekly i.p. injections, sacrifice PND75; for Mutation Frequency (MF) ± SE (corrected) / Number of Mutations (corrected): after sequencing; for Number of Mutations (corrected): duplicates and non-mutants excluded. The gist of the method:
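Female F344 BigBlue rats (lacI transgene), 4/group, got i.p. test compound, positive control or corn oil (5 ml/kg) weekly on PND 37, 44, 51, 58 and were killed on PND75. Genomic DNA from 50 mg central liver was lambda-packaged, infected into E. coli and plated in X-gal top agar overnight. Blue plaques were counted, with >100,000 pfu/animal. Mutant frequency = blue plaques/pfu, per 10^6 ± SE.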

The subject of the next data set is liver mRNA. Put plainly: Gene expression analysis of female liver RNA. It is filed as in vivo, F344 BigBlue rats. The following applies: for number of unique genes significantly changed: p < 0.0001 and fold change > 5 versus corn oil control, pooled RNA.
The subject of another data set is LacI. To be noted: male livers; control 19%; ref Lehmann et al. 2007; cited from earlier work.
Data set [6] concerns F344 BigBlue rats. To be noted: Male; animal 1 – 4; previously reported; ref Lehmann et al. 2007; Maddox et al. 2008; cited from earlier work.
The conditions of data set [7]: ref Espandiari et al. 2004; cited from earlier work.
A further data set deals with Sprague Dawley rat. The following applies: female Sprague Dawley rats; ref http://ntp.niehs.nih.gov/; cited from earlier work.
[8] abbreviates: versus corn oil control, up-regulated.

For `Clc1ccc(-c2ccccc2)cc1` [PCB3, 4-chlorobiphenyl], in the data set on LacI gene [1], the “Deletions, % of total” value came out at 7%; the “Insertions, % of total” value amounted to 20%; the “Total Mutations” value worked out at 15; the “Transitions, % of total” value amounted to 53%. Further, in the data set with LacI gene [1], the “Transversions, % of total” value was 20%; the “Deletions, distinct mutations” value was 1; the “Insertions, distinct mutations” value was determined as 3; the “Transitions, distinct mutations” value is reported as 8. Besides, the “Transversions, distinct mutations” value in the data set on LacI gene [1] came out at 3. Also, the “Weight Gain (average ± StDev)” value in [2] (Female, control 80.7 ± 7.42) was 79.6 ± 4.51 gram. In addition, in [2] (Male, control 159.7 ± 7.63), the “Weight Gain (average ± StDev)” value was determined as 146.1 ± 7.99 gram. Besides, the “effect on weight gain compared to control” value in data set [2] was “Neither PCB3 nor 4′-OH-PCB3 had a significant effect on weight gain in either gender”. In addition, the “impact on liver, lung and spleen weights” value with F344 BigBlue rats [3] was “no statistically significant impact”. In the data set with F344 BigBlue rats [4] (Female), the “Organ Pathology, LIVER” value was “all female PCB3 livers had acidophilic bodies and two animals also showed patchy hepatocellular necrosis and 1 + 2: Scattered acidophilic bodies 3: Centrilobular acidophilic bodies and patchy hepatocellular necrosis. 4: Centrilobular acidophilic bodies and patchy hepatocellular necrosis”; the “Organ Pathology, LUNG” value is 1: Focal acute inflammation 2: Minimal acute inflammation with areas of atelectasis 3: Minimal acute inflammation 4: Patchy bronchopneumonia with early ARDS. Perivascular lymphocytes increased; the “Organ Pathology, SPLEEN” value was “No abnormality”. In addition, in the data set on F344 BigBlue rats [4] (Male), the “Organ Pathology, SPLEEN” value is “No abnormality”. For the same molecule, in the data set with LacI gene [5], the “significance of the increase in mutation frequency compared to control” value is listed as “neither PCB3 (p=0.429) nor 4′-OH-PCB3 (p=0.581) increased the mutation frequency significantly”, the “Mutants per 10^6 plaques (mutant frequency)” value turned out to be 30.3 per 10^6 plaques, the “Mutation Frequency (MF) ± SE (corrected)” value is listed as 30.3 ± 17.9 per 10^6 pfu and the “Number of Mutations (corrected)” value was 15. Moreover, in the data set on liver mRNA, the “number of unique genes significantly changed” value was 86. In addition, the “CYP mRNA in the liver” value in the data set on liver mRNA (versus corn oil control) is given as “No CYP mRNA increase”. In addition, in the data set on liver mRNA (versus corn oil control, up), the Jun expression change is reported as 55.9 fold, the “avpr1a (arginine vasopressin receptor 1A) expression change” value worked out at 7.3 fold, the “cfdp1 (craniofacial development protein 1) expression change” value came out at 6.2 fold and the “cps1 (carbamoyl-phosphate synthetase 1) expression change” value is 6.7 fold. In the data set on liver mRNA (versus corn oil control, up), the “hmox1 (heme oxygenase 1) expression change” value came to 5.8 fold, the “kdr (kinase insert domain protein receptor) expression change” value came to 5.5 fold, the “lrrc59 (leucine rich repeat containing 59) expression change” value was found to be 33.1 fold and the “mbd2 (Methyl-CpG-binding protein) expression change” value is listed as 6.9 fold. Also, the “mrpl23 (mitochondrial ribosomal protein L23) expression change” value in the data set with liver mRNA (versus corn oil control, up) was 223.3 fold. In addition, in the data set on liver mRNA (setting [8]), the “sult1b1 (sulfotransforase 1b1) expression change” value was roughly 7 fold.

With `Oc1ccc(-c2ccc(Cl)cc2)cc1` [4′-OH-PCB3], the “frameshift mutations, % of mutations” value in the data set on LacI was 22%. Further, in the data set on LacI gene [1], the “Deletions, % of total” value worked out at 12%; the “Insertions, % of total” value was 24%; the “Transitions, % of total” value is listed as 35%; the “Transversions, % of total” value is listed as 29%. Besides, in the data set with LacI gene [1], the “Deletions, distinct mutations” value is recorded as 2; the “Insertions, distinct mutations” value is 4; the “Transitions, distinct mutations” value was determined as 6; the “Transversions, distinct mutations” value worked out at 5. Further, the “frameshift mutations (deletions and insertions), % of all mutations” value in the data set on LacI gene [1] (solvent controls 18%) stood at 36%. The “Weight Gain (average ± StDev)” value in data set [2] (Female, control 80.7 ± 7.42) was found to be 85.3 ± 4.13 gram. Besides, the “Weight Gain (average ± StDev)” value in data set [2] (Male, control 159.7 ± 7.63) was 129.6 ± 17.50 gram. The “effect on weight gain compared to control” value in [2] is “Neither PCB3 nor 4′-OH-PCB3 had a significant effect on weight gain in either gender”. Moreover, in the data set on F344 BigBlue rats [6], the “Organ Pathology, LIVER” value is “all four male 4′-OH-PCB3 livers showed dilated sinosoids and 1: dilated sinusoids, rare acidophil body. No obvious inflammation. 2, 3, and 4: dilated sinusoids,. Focal lymphocyte cluster with rare acidophil body. Minimal portal tract inflammation”; the “Organ Pathology, LUNG” value is given as 1 + 2: No abnormality. 3 + 4: Minimal perivascular lymphocytes. For the same molecule, the “impact on liver, lung and spleen weights” value in the data set on F344 BigBlue rats [3] is “no statistically significant impact”. Further, the “result in the modified Solt-Farber Initiation Protocol” value in data set [7] is “positive”. Besides, in the data set on F344 BigBlue rats [4] (Female), the “Organ Pathology, LIVER” value was “rare acidophilic bodies, but 3 of 4 animals had patchy hepatocellular necrosis and chronic inflammation and 1: Rare acidophilic bodies with patchy hepatocellular necrosis and chronic inflammation. 2 + 3: Rare acidophilic bodies with patchy hepatocellular necrosis and chronic inflammation. 4: Scattered acidophilic bodies with dilated sinusoids”; the “Organ Pathology, LUNG” value was 1: Minimal acute inflammation 2: Almost normal with focal perivascular lymphocytes. 3: No abnormality. 4: Patchy bronchopneumonia with early ARDS. Perivascular lymphocytes increased; the “Organ Pathology, SPLEEN” value was 1 – 4: Reduced mantle. Besides, the “Organ Pathology, SPLEEN” value with F344 BigBlue rats [4] (Male) was 1: No abnormality 2 + 3: Reduced mantle with focally increased neutrophils. 4: Reduced mantle with focally increased neutrophils with red pulp congestion. Moreover, in the data set with LacI gene [5], the “significance of the increase in mutation frequency compared to control” value was “neither PCB3 (p=0.429) nor 4′-OH-PCB3 (p=0.581) increased the mutation frequency significantly”, the “Mutants per 10^6 plaques (mutant frequency)” value came to 27.3 per 10^6 plaques, the “Mutation Frequency (MF) ± SE (corrected)” value came to 27.2 ± 6.6 per 10^6 pfu and the “Number of Mutations (corrected)” value came to 19. Further, the “number of unique genes significantly changed” value in the data set with liver mRNA was found to be 157. In addition, in the data set with liver mRNA (versus corn oil control, down), the “cul1 (cullin 1) expression change” value was 36.3 fold and the “ei24 (etoposide induced 2.4 mRNA) expression change” value is given as 28.1 fold. Further, the cyp2b2 expression change in the data set on liver mRNA (versus corn oil control, down-regulated) is roughly 19 fold. Further, in the data set on liver mRNA (versus corn oil control, up), the “aqp2 (aquaporin 2) expression change” value stood at 6.6 fold, the “bnip3l (BCL2/adenovirus E1B interacting protein 3-like) expression change” value turned out to be 5.8 fold, the “kdr (kinase insert domain protein receptor) expression change” value turned out to be 6.4 fold and the “sh3glb1 (SH3-domain GRB2-like endophilin B1) expression change” value is on record as 6.3 fold. In the data set with liver mRNA (versus corn oil control, up), the “stat1 (signal transducer and activator of transcription 1) expression change” value came to 10.6 fold; the “syvn1 (synovial apoptosis inhibitor 1) expression change” value was 26.7 fold. For the same molecule, in the data set on liver mRNA (setting [8]), the Cyp2j4 expression change is 8.8 fold and the “sult1b1 (sulfotransforase 1b1) expression change” value was roughly 7 fold.

For `Clc1ccc(-c2cc(Cl)c(Cl)cc2Cl)cc1Cl` [PCB 118, 2,3′,4,4′,5-pentachloro-biphenyl], the “carcinogenicity in chronic carcinogenicity studies” value in the data set on Sprague Dawley rat is recorded as “clear evidence”.

With `Clc1ccc(-c2cc(Cl)c(Cl)c(Cl)c2)cc1Cl` [PCB 126, 3,3′,4,4′,5-pentachlorobiphenyl], in the data set with Sprague Dawley rat, the “carcinogenicity in chronic carcinogenicity studies” value is listed as “clear evidence”.
